# From PubChem
# Hits are enriched below; roughly 2.2% of the tested compounds scored in any of these assays.
# IEC-6 tox – kills IEC-6 intestinal cells in KLF5 counter-screen. IEC-6 cytotoxicity, luminescence viability. inhibition, % at 5 µM. hit rate 0.78% among 290,000; in the data active = inhibition above about 22%;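 note: 0% = plate median of test compound wells and 100% = cytotoxic reference compound wells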
# bCat nuc transl – modulators of beta-catenin nuclear translocation; HeLa beta-catenin nuclear translocation, immunofluorescence imaging; nuclear translocation activity, % at 5 µM; hit rate 0.3% among 190,000;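 active = nuclear translocation activity above 50% at 5 µM, with a well cell count of 50 or more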;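 note: per-cell ratio of nuclear to cytoplasmic median beta-catenin stain intensity; plate controls were DMSO negative control for no effect and GSK-3 inhibitor IX positive control for full effect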
#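 Assay system: human HeLa cells, native beta-catenin; doses: 5 µM primary, 0.02–20 µM confirmation; incubation: compound treatment 24 h, 37°C, 5% CO2; technique: fluorescence imaging of beta-catenin antibody stain plus DAPI; measure: % activation, nuclear-to-cytoplasmic median beta-catenin signal ratio per cell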
# BaF3 parental – parental Ba/F3 viability inhibition as JAK2V617F counter-screen. CellTiter-Glo ATP luminescence. inhibition, % at 5.6 µM. hit rate 1.1% among 220,000. AID 1486;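 active = inhibition above a per-campaign cutoff, the mean inhibition of all tested compounds plus 3 SD, cut at about 27% in these data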;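 note: 0% = DMSO wells and 100% = JAK Inhibitor I control wells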
# APP transl inh – APP translation inhibition; hit rate 0.82% among 190,000; SH-SY5Y APP 5'UTR-luciferase reporter, luminescence; inhibition, % at 2 µM;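 active = inhibition above a set limit, derived from the sample mean plus 3 SD, cut at about 45% in these data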
# Ba/F3 V617F tox – loss of viability in JAK2V617F-driven Ba/F3 cells; Ba/F3 EpoR-JAK2V617F viability, ATP luminescence; hit rate 1.1% among 220,000; AID 1446; inhibition, % at 5.6 µM;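 active = inhibition above the campaign mean plus 3 SD over all tested compounds, cut at about 24% in these data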;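 note: cytokine-independent growth of Ba/F3 cells driven by EpoR plus mutant JAK2; 0% = DMSO-treated cells and 100% = JAK inhibitor I control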
# MT stabilizer – microtubule stabilizers in HeLa cells; AID 2205; hit rate 0.83% among 200,000; HeLa tubulin immunostaining HCS, 24 h; share of cells brighter than vehicle mean+2SD; % tubulin-high responders, % at 10 µM;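 active = plate Z-score above 3 for both tubulin-high and condensed-nucleus cell shares, with cell loss under 80%, at 10 µM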;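 note: anti alpha tubulin signal scored within the nucleus-defined area of each cell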
# * hit, by the source's call; nt = not tested or not shown.
SMILES,IEC-6 tox,bCat nuc transl,BaF3 parental,APP transl inh,Ba/F3 V617F tox,MT stabilizer
Cc1nc(NC(=O)c2ccccc2)sc1-c1csc(N)n1,16.7,8.5,69.0*,-49.1,60.7*,6.1
O=C(Nc1ccc(Cl)cc1)Nc1cccc2nsnc12,10.5,-1.5,1.8,nt,-3.0,nt
O=c1oc(-c2ccccc2)nc2ccsc12,3.9,-3.4,39.3*,nt,4.0,1.6
O=C(Cc1ccccc1)Nc1ccc(Cl)cn1,3.2,nt,nt,nt,nt,nt
Cc1cc(NC(=O)CSc2nnc(C3CC3)n2N)c([N+](=O)[O-])cc1C,0.9,-3.5,80.6*,0.4,1.5,1.3
Cc1ccc(Cl)c(NC(=O)COC(=O)c2ccccc2C(=O)c2ccc(Cl)c([N+](=O)[O-])c2)c1Cl,12.4,4.0,7.1,52.5*,4.0,6.3
NC(=O)c1nc(N2CCOCC2)nc(N2CCOCC2)n1,2.8,-1.7,6.9,-2.6,2.2,2.8
O=C(OCn1ncc(Cl)c(Cl)c1=O)c1cccc(C(F)(F)F)c1,4.0,-0.4,-3.3,44.3,4.0,1.9
CCN(CC)S(=O)(=O)c1ccc(NN=c2c(=O)c3ccccc3c2=O)cc1,3.9,-1.8,3.1,nt,-2.0,nt
C[C@H]1O[C@H](O[C@H]2[C@H](O)[C@@H](O)[C@@H](O[C@H]3[C@H](O)[C@@H](O)C(O)O[C@@H]3CO)O[C@@H]2CO)[C@H](O)[C@@H](O)[C@@H]1N[C@H]1C=C(CO)[C@@H](O)[C@H](O)[C@H]1O (stereo not given in full),33.8*,0.8,-6.7,nt,23.8*,nt
Cc1nc2c3ccccc3nc(NNC(=O)CCC(=O)N3CCCC(C)C3)n2n1 (stereo not given),6.3,nt,nt,nt,nt,nt
COc1cc(/C=N/OCC(=O)Nc2ccc(OC(F)F)cc2)ccc1OCc1ccccc1,-2.6,3.7,5.9,-3.5,2.9,17.2*
CCCOc1cc(C)c(S(=O)(=O)NC2CC(C)(C)NC(C)(C)C2)cc1C,-4.1,-3.9,-0.8,-3.5,-2.4,3.0
O=C(C1=C(O)C(=O)N(CC2CCCO2)C1c1ccccc1F)c1ccco1 (stereo not given),-0.6,nt,nt,nt,nt,nt
O=C(Nc1nc(-c2ccccn2)cs1)C1CC1,2.5,3.0,3.3,-2.9,-0.9,6.8
Cc1cc(NC2CCCCC2)nc2ccccc12,18.7,-0.2,6.4,-4.3,6.2,3.8
CC(C)(C)c1ccc(S(=O)(=O)NNC(=O)c2cc3ccccc3[nH]2)cc1,12.9,nt,nt,nt,nt,nt
CCn1c(/C=C/c2cc[n+](C)cc2)nc2ccccc21,-7.0,nt,nt,nt,nt,nt
N#CC1=C(SCC(=O)c2ccc(Cl)cc2)NC2=C(C(=O)CCC2)C1c1ccco1 (stereo not given),nt,83.2*,nt,nt,nt,nt
S=c1[nH]nc(-c2cccc3ccccc23)n1-c1cccnc1,-2.6,-1.9,50.3*,nt,51.8*,nt
CCOCCCNC(=O)c1ccc(N2CC3CC(C2)c2cccc(=O)n2C3)c(NC(=O)Nc2cccc(OC)c2)c1 (stereo not given),5.6,nt,nt,nt,nt,nt
O=C(NCc1ccc2c(c1)OCO2)c1nc(Cn2cc([N+](=O)[O-])cn2)no1,-3.0,nt,nt,nt,nt,nt
CCn1c(C)[n+](Cc2ccccc2)c2ccc(C(=O)OC)cc21,-6.7,-2.3,36.5*,-9.4,15.6,3.5
CC(=O)N(Cc1ccc(F)cc1)C1=C(NCc2ccccc2)C(=O)c2ccccc2C1=O,18.3,-5.5,48.3*,65.4*,11.7,4.0
CCCCOc1ccc(N2C(N)=NC(N)=NC23CCCCC3)cc1,6.1,nt,nt,nt,nt,nt
SMILES,IEC-6 tox,bCat nuc transl,BaF3 parental,APP transl inh,Ba/F3 V617F tox,MT stabilizer
CCCCC(=O)Nc1nc(C)c(-c2csc(Nc3cc(OC)ccc3OC)n2)s1,-6.7,39.1,8.5,2.3,4.4,52.3*
CCOc1ccccc1C(=O)N(Cc1sccc1C)C1CCS(=O)(=O)C1 (stereo not given),-4.9,nt,nt,nt,nt,nt
COc1cccc2c1C(CO)N1C(C#N)C3CC(C(=O)O)C(C1C2)N3C (stereo not given),100.4*,24.7,95.1*,nt,93.8*,nt
CC[n+]1c(/C=C/N(C)c2ccccc2)oc2ccccc21,19.7,-1.0,72.0*,1.9,85.6*,2.9
Cc1ccc2cc(CN(CC3CCCO3)C(=S)Nc3ccccc3)c(=O)[nH]c2c1 (stereo not given),5.3,63.5*,8.4,35.3,1.0,16.0*
Clc1ccc(-n2ncc3c(NCc4ccco4)ncnc32)cc1,7.7,-2.8,1.3,-127.9,2.4,6.3
Cc1ccc(CCC(=O)Nc2ccc(C)c(C)c2)o1,1.0,nt,nt,nt,nt,nt
O=C(CCc1ccccc1)Nc1ccccc1F,-2.2,-15.6,-0.2,nt,-3.1,1.4
CCOC(=O)N1CCN(C(=O)CN(c2ccc(OCC)cc2)S(C)(=O)=O)CC1,2.1,-0.9,2.2,11.8,-2.7,1.5
